Test results from ChEMBL document CHEMBL5653631, “A Potent and Selective ULK1 Inhibitor Suppresses Autophagy and Sensitizes Cancer Cells to Nutrient Stress” (iScience, 2018).

Experiments:
[1] = molecular target: Vascular endothelial growth factor receptor 3 (Homo sapiens) (UniProt P35916); assay: Inhibition of human recombinant FLT4 at 40 nM in presence of ATP by radiometric assay relative to control
[2] = molecular target: Dual specificity mitogen-activated protein kinase kinase 1 (Homo sapiens) (UniProt Q02750); assay: Inhibition of human recombinant MAP2K1 at 40 nM related to control ULK1
[3] = molecular target: Calcium/calmodulin-dependent protein kinase type II subunit beta (Homo sapiens) (UniProt Q13554); assay: Inhibition of human recombinant CaMK2b at 40 nM related to control ULK1
[4] = molecular target: T1, Serine/threonine-protein kinase DCLK3 (Homo sapiens) (UniProt Q9C098); assay: Inhibition of human recombinant DCAMKL3 at 15 nM related to control ULK1
T1 sequence (whole entry): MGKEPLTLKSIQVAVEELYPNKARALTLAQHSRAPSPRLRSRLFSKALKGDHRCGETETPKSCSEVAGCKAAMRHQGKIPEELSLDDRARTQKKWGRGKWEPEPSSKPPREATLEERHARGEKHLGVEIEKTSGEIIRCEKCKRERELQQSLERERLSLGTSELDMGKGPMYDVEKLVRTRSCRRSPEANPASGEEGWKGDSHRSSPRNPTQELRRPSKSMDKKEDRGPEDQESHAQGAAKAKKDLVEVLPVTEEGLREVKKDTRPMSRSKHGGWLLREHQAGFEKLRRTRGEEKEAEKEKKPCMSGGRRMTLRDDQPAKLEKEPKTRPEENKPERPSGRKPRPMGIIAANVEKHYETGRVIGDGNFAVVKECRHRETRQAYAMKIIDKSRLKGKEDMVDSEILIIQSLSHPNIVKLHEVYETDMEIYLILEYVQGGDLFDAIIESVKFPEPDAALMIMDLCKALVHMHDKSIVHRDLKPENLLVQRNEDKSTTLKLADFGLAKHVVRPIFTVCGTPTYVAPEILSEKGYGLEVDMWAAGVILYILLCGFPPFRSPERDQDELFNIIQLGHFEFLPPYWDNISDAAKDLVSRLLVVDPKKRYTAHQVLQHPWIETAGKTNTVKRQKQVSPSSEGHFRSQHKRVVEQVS

[5] = molecular target: Vascular endothelial growth factor receptor 1 (Homo sapiens) (UniProt P17948); assay: Inhibition of human recombinant FLT1 at 15 nM related to control ULK1
[6] = molecular target: RAC-beta serine/threonine-protein kinase (Homo sapiens) (UniProt P31751); assay: Inhibition of human recombinant AKT2 at 15 nM related to control ULK1
[7] = molecular target: Serine/threonine-protein kinase B-raf (Homo sapiens) (UniProt P15056); assay: Inhibition of human recombinant BRAF at 15 nM in presence of ATP by radiometric assay relative to control
Summary of the method: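 Part of a radiometric in vitro activity panel of 327 recombinant human kinases. Each kinase was tested in duplicate at one inhibitor concentration. Activity remaining was expressed as a percentage of the vehicle control, and percent inhibition was taken as 100 minus that value.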

[8] = molecular target: T2, Phosphorylase b kinase gamma catalytic chain, liver/testis isoform (Homo sapiens) (UniProt P15735); assay: Inhibition of human recombinant PHKg2 at 15 nM in presence of ATP by radiometric assay relative to control
T2 sequence (whole entry): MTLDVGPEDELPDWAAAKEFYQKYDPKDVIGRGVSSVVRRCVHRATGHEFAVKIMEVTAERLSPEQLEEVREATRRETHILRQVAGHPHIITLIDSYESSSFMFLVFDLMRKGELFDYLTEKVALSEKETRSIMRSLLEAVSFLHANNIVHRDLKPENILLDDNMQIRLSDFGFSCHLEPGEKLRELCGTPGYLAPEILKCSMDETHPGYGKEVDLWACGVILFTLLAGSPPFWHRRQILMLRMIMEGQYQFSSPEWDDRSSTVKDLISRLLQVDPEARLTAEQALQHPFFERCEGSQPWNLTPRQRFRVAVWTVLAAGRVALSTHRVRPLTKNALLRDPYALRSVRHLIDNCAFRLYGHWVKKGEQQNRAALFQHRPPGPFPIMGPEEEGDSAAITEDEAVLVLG

[9] = molecular target: Tyrosine-protein kinase Fes/Fps (Homo sapiens) (UniProt P07332); assay: Inhibition of human recombinant FES at 500 nM in presence of ATP by radiometric assay relative to control
[10] = molecular target: Serine/threonine-protein kinase PAK 3 (Homo sapiens) (UniProt O75914); assay: Inhibition of human recombinant PAK3 at 500 nM related to control ULK1
[11] = molecular target: Rho-associated protein kinase 2 (Homo sapiens) (UniProt O75116); assay: Inhibition of human recombinant ROCK2 at 500 nM in presence of ATP by radiometric assay relative to control
[12] = molecular target: Rho-associated protein kinase 2 (Homo sapiens) (UniProt O75116); assay: Inhibition of human recombinant ROCK2 at 500 nM related to control ULK1
[13] = molecular target: T3, Serine/threonine-protein kinase 3 (Homo sapiens) (UniProt Q13188); assay: Inhibition of human recombinant MST2 at 500 nM related to control ULK1
T3 sequence (whole entry): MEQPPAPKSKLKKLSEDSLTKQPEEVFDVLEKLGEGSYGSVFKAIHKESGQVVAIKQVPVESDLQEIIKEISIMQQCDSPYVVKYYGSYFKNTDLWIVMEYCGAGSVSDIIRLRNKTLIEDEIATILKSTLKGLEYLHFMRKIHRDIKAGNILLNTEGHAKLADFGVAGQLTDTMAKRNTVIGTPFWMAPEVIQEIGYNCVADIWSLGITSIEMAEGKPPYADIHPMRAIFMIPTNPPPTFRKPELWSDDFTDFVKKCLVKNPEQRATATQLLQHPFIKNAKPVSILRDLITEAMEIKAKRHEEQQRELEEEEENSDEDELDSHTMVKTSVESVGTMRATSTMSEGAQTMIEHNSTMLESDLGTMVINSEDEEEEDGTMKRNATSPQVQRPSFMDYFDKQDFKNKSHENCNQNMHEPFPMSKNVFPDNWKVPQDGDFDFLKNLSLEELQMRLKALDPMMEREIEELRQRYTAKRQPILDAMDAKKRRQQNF

[14] = molecular target: Serine/threonine-protein kinase MRCK alpha (Homo sapiens) (UniProt Q5VT25); assay: Inhibition of human recombinant MRCKa at 500 nM related to control ULK1
[15] = molecular target: Serine/threonine-protein kinase 25 (Homo sapiens) (UniProt O00506); assay: Inhibition of human recombinant YSK1 at 500 nM in presence of ATP by radiometric assay relative to control

Sequence of Rho-associated protein kinase 2 (Homo sapiens) (O75116 whole entry, looked up): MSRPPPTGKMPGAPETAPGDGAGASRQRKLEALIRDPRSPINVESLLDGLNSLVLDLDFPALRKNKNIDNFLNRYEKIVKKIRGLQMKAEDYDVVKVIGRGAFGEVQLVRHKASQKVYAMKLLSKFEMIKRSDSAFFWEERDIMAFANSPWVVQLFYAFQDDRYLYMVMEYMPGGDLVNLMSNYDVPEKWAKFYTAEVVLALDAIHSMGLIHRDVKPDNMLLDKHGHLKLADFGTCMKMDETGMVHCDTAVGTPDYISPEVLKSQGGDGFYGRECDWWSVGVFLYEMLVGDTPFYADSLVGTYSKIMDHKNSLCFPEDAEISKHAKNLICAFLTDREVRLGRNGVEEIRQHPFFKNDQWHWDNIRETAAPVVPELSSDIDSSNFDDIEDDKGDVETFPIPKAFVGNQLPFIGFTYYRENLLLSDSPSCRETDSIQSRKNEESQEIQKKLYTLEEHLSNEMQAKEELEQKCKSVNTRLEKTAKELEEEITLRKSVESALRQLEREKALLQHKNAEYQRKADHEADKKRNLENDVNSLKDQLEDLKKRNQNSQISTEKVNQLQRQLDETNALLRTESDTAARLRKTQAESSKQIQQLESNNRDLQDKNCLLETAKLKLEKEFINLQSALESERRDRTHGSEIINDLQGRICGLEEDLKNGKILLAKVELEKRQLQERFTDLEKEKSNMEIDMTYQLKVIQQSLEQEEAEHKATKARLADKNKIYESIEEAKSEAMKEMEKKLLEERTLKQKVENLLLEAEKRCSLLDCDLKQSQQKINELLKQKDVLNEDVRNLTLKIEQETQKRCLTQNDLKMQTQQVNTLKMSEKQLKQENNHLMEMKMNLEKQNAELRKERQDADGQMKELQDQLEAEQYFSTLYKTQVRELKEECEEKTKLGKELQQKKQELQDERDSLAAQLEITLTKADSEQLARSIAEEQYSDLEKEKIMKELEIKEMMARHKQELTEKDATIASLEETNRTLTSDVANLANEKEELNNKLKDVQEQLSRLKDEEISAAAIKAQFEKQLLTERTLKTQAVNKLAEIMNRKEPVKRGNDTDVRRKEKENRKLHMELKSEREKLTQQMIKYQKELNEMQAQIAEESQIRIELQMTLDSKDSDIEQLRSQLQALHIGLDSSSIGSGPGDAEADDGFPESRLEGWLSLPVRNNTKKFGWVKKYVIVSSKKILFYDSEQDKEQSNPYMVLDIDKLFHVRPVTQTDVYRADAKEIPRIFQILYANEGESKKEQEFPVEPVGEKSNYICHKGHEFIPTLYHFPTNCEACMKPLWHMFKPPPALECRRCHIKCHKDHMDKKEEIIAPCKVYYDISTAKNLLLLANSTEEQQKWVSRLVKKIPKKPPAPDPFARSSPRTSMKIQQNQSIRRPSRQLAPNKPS
Sequence of Serine/threonine-protein kinase B-raf (Homo sapiens) (P15056 whole entry): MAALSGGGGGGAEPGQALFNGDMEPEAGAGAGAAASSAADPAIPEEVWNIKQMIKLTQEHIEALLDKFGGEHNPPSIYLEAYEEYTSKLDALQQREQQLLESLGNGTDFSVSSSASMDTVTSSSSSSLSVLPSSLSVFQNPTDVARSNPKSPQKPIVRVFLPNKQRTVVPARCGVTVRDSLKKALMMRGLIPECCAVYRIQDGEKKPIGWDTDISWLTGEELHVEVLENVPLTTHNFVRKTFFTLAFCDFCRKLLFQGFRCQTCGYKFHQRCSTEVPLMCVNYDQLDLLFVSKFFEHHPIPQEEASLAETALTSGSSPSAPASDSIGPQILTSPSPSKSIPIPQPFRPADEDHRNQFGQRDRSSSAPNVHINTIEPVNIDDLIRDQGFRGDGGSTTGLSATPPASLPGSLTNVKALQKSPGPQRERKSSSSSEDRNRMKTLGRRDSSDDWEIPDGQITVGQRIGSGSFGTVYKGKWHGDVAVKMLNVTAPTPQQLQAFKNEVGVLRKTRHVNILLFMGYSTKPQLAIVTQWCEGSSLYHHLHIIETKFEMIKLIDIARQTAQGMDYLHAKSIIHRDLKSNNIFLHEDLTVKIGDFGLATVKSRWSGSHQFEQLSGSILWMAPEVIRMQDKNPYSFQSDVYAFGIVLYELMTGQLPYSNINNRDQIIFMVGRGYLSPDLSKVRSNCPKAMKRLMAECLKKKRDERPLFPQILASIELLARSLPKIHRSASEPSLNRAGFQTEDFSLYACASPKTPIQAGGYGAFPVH
Sequence of Calcium/calmodulin-dependent protein kinase type II subunit beta (Homo sapiens) (Q13554 whole entry): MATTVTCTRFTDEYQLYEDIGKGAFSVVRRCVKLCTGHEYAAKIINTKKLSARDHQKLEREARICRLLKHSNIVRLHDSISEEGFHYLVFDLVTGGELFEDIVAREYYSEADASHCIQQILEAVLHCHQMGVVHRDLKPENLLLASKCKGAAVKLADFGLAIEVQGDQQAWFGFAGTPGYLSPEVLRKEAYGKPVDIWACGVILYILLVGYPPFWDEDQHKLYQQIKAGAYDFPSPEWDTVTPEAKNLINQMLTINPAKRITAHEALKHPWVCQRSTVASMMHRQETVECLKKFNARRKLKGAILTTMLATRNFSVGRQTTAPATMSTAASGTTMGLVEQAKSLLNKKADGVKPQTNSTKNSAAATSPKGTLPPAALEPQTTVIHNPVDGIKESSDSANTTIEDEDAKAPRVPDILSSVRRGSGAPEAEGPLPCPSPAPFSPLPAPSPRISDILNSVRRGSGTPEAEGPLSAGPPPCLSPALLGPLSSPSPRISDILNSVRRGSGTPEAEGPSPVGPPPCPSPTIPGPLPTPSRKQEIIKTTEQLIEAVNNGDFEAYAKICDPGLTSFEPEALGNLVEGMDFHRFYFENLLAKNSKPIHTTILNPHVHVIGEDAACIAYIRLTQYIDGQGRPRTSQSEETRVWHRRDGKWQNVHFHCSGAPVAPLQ
Sequence of Vascular endothelial growth factor receptor 3 (Homo sapiens) (P35916 whole entry): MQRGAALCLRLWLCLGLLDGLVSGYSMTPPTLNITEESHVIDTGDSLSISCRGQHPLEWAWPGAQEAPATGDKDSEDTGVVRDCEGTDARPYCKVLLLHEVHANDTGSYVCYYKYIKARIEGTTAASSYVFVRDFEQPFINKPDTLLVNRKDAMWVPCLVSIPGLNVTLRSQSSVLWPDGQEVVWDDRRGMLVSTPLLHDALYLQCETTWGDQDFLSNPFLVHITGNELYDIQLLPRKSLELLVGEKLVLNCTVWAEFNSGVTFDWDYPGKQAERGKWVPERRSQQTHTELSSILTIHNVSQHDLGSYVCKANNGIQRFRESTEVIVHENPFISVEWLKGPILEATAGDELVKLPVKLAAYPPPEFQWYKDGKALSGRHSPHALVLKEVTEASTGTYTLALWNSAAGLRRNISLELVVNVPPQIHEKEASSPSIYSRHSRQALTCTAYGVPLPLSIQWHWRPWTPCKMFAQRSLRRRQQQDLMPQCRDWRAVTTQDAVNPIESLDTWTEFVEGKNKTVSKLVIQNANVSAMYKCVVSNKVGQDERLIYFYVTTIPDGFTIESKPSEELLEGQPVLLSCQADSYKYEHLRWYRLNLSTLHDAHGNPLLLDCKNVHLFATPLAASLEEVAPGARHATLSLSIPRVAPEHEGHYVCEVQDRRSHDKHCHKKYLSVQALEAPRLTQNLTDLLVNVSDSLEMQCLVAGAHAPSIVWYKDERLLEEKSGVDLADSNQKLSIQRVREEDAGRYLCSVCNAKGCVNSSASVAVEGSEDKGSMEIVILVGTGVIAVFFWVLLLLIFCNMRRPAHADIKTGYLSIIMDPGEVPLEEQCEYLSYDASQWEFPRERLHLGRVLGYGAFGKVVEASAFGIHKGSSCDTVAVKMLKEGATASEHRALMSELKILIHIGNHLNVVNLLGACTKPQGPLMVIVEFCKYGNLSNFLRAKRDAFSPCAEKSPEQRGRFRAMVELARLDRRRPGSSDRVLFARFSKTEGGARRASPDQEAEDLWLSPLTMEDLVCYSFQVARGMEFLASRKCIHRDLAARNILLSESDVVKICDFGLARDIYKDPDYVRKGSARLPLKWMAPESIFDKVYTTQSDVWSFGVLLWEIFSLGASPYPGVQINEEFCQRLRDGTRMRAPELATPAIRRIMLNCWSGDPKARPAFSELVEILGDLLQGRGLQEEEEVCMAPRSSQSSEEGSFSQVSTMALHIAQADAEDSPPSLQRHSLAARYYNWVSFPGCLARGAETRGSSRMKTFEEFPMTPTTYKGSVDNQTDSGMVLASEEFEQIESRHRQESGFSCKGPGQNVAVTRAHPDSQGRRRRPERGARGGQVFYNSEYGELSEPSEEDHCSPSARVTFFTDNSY
Sequence of RAC-beta serine/threonine-protein kinase (Homo sapiens) (P31751 whole entry): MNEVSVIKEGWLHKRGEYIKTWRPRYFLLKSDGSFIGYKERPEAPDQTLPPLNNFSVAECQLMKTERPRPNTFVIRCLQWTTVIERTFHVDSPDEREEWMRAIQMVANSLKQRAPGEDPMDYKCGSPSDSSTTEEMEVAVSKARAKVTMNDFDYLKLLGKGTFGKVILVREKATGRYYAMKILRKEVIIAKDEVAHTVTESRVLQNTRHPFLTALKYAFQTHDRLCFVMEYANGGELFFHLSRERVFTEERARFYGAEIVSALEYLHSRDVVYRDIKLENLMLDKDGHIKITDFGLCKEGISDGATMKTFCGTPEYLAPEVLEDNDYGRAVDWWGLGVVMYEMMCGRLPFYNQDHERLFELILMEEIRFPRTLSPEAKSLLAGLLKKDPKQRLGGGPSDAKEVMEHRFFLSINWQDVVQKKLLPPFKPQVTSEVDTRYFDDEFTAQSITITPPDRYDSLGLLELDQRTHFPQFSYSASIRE
Sequence of Dual specificity mitogen-activated protein kinase kinase 1 (Homo sapiens) (Q02750 whole entry): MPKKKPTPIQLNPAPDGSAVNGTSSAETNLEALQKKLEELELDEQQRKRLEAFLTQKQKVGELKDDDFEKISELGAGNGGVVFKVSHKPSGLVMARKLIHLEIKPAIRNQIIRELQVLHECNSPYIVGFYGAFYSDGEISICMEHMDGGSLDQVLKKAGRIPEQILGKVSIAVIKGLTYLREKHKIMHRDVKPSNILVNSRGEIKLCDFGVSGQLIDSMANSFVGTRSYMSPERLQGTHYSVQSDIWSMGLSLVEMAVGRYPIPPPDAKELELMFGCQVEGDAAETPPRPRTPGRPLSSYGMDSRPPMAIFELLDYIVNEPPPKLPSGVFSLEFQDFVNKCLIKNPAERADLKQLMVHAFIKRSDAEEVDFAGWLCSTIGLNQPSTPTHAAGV

An inhibition [1] of 19%, a fold change (FC) [2] of 0 and a fold change (FC) [3] of 0 were found for `O=C(N[C@@H](C1CC1)C(F)(F)F)c1cc(-c2cnn3cc(-c4ccc(F)cc4)cnc23)cs1` in this work.
A fold change (FC) [4] of 0.4, a fold change (FC) [5] of 0.1 and a fold change (FC) [6] of 0 were found for `CC(C)[C@H](NC(=O)c1cc(-c2cnn3cc(-c4ccc(OCCN5CCCCC5)cc4)cnc23)cs1)C(F)(F)F` in this work. It also gave an inhibition [7] of 11% and an inhibition [8] of 9%.
An inhibition [9] of 28%, a fold change (FC) [10] of 0.12 and an inhibition [11] of 0% were found for `CNC(=O)c1ccccc1Oc1nc(Nc2cc(OC)c(OC)c(OC)c2)ncc1Br` in this work. It also gave a fold change (FC) [12] of 0, a fold change (FC) [13] of 0 and a fold change (FC) [14] of 0.09. For the same compound, the inhibition [15] was 12%.
